Shown are actives, neighbours in structure and some others; about 1.9% of the full set was active somewhere.
Rev-erbA mod = modulators of human Rev-erb alpha DNA binding | P20393 | Rev-erbα–FITC-DNA binding, fluorescence polarization, 90 min | activity, % at 10 µM | 370,000 compounds, 0.79% hits;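 active = activity above about 14%, limit read from the data; passing the limit was not always enough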
Target sequence (P20393 whole entry, looked up): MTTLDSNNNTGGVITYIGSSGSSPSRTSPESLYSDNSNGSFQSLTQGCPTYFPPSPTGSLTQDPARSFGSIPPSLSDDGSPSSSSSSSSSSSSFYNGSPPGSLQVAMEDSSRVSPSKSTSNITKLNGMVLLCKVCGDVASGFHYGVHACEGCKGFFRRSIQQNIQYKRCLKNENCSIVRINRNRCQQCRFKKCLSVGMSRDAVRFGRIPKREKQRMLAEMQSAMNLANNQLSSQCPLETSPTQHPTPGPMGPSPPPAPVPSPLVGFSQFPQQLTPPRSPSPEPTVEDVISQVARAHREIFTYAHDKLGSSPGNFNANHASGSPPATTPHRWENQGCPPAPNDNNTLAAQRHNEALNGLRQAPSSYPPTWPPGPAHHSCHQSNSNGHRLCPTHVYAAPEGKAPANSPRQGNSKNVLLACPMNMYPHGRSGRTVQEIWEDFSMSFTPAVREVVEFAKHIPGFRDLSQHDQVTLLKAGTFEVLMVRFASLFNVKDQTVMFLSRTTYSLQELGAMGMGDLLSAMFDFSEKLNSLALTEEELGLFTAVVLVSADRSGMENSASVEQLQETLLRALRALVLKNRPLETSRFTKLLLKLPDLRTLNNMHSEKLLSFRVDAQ
SKN-1 inh = inhibitors of C. elegans SKN-1. C. elegans VP596 Pgst-4::GFP/RFP ratio, acrylamide-induced, 24 h. inhibition, % at 21.8 µM. 360,000 compounds, 0.49% hits. AID 624304;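 active = interference check ratio from 0.5 to 1.5 plus GFP to RFP signal ratio inhibition reaching or exceeding a fixed threshold, cut at about 30% in these data, passing the limit was not always enough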
PG9 binder = binds the HIV-1 gp120 antibody PG9; TR-FRET gp120-PG9 antibody binding; inhibition, % at 6.7 µM; 360,000 compounds, 0.43% hits; in the data active = inhibition above about 8.5%
NR2E3 ag-1 = activates human NR2E3 receptor | CHO-S Gal4-NCOR/VP16-NR2E3 two-hybrid, luciferase | inhibition of corepressor binding, % at 3.98 µM | Q9Y5X4 | 360,000 compounds, 0.35% hits;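 active = inhibition above the mean of all tested compounds plus 3 SD, cut at about 70% in these data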;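 also: higher means lower luciferase signal from less NR2E3 corepressor binding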
MT1-MMP act inh = MT1-MMP (human) activation inhibition | P50281 | HT1080 RFP-PRO-GFP cells, GFP/RFP ratio fluorescence, overnight; percent of plate control window, DMSO zero | GFP/RFP ratio change, % at 20 µM | 360,000 compounds, 0.061% hits;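 active = GFP/RFP ratio change of at least 30% with cell ATP level not reduced by more than half and red fluorescence within 50% of control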
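Test system: HT1080 RFP-PRO-GFP cells; Benchmarks: DMSO and RFP-L50D-GFP cell wells; Timing: cells overnight before dosing, compound overnight, 37 °C, 5% CO2; Compound: one 20 µM compound dose with 1% DMSO; Read-out: GFP/RFP fluorescence ratio.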
NR2E3 ag-2 = activates human photoreceptor nuclear receptor NR2E3. AID 2300. inhibition of corepressor binding, % at 4.78 µM. 320,000 compounds, 0.12% hits. GST-NR2E3/biotin-RetCOR TR-FRET, 1536-well. Q9Y5X4;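 active = percent inhibition above the cutoff of mean plus 3 SD of all tested compounds, set per screening campaign, cut at about 20% in these data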
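Material: NR2E3–RetCOR corepressor complex / Incubation: Compound–protein incubation for 5 h at 4 °C / Dosing: compound at 4.8 µM, single dose / Detection: time-resolved FRET / Benchmarks: high control biotin, low control 0.6% DMSO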
NR2E3 agonist cf = confirmation of human NR2E3 nuclear receptor agonists. cell-free NR2E3 corepressor release, TR-FRET, 5 h. 360 compounds, 39% hits. shares compounds with NR2E3 ag-2. activation (reported as inhibition), % at 3.98 µM; in the data active = activation above about 20%
PPARg-NCOR2 ag = PPARg-NCOR2 interaction agonism, NR2E3 counter-screen. inhibition, % at 3.98 µM. shares compounds with NR2E3 ag-2. TR-FRET PPARg-NCOR2 coregulator interaction, biochemical. 360 compounds, 45% hits; in the data active = inhibition above about 20%
Numbers stand for hits.

CC(C)c1ccc(S(=O)(=O)c2nnn3c2nc(NCC2CCCO2)c2ccccc23)cc1 (stereo not given) was read as SKN-1 inh inactive, NR2E3 ag-1 inactive, MT1-MMP act inh inactive and NR2E3 ag-2 inactive.
CCCOc1ccc(C2C(C(=O)c3ccc(C)o3)=C(O)C(=O)N2Cc2ccco2)cc1OCC (stereo not given) was read as Rev-erbA mod inactive, SKN-1 inh inactive, PG9 binder inactive, NR2E3 ag-1 inactive, MT1-MMP act inh inactive, NR2E3 ag-2 23.7, NR2E3 agonist cf inactive and PPARg-NCOR2 ag inactive.
Screening c1ccc(CCNc2ncnc3c2nnn3Cc2ccccc2)cc1 returned Rev-erbA mod inactive, SKN-1 inh inactive, PG9 binder inactive, NR2E3 ag-1 inactive, MT1-MMP act inh inactive, NR2E3 ag-2 22.2, NR2E3 agonist cf inactive and PPARg-NCOR2 ag inactive.
For CCOc1ccc(-n2nc3c(=S)[nH]nc(C)c3c2C)cc1 the results were Rev-erbA mod inactive, SKN-1 inh inactive, PG9 binder 41.5, NR2E3 ag-1 inactive, MT1-MMP act inh inactive, NR2E3 ag-2 26.4, NR2E3 agonist cf inactive and PPARg-NCOR2 ag 21.9.
COc1ccccc1Cc1c(-c2ccc(C)cc2)nc2c(C)cc(Br)cn12 was read as Rev-erbA mod inactive, SKN-1 inh inactive, PG9 binder inactive, NR2E3 ag-1 inactive and MT1-MMP act inh inactive.
Fc1cccc2sc(Nc3nc4cc5c(cc4s3)OCO5)nc12 was read as Rev-erbA mod inactive, SKN-1 inh inactive, PG9 binder inactive, NR2E3 ag-1 inactive, MT1-MMP act inh inactive and NR2E3 ag-2 inactive.
For O=C(NC(C(=O)N1CCCC1C(=O)NC1CCCC1)c1ccccc1)c1cccs1 (stereo not given) the results were Rev-erbA mod inactive and PG9 binder inactive.
Cc1cccc(NC(=O)c2ccccc2O)c1C was read as Rev-erbA mod inactive, SKN-1 inh inactive, PG9 binder inactive, NR2E3 ag-1 inactive, MT1-MMP act inh inactive and NR2E3 ag-2 inactive.
Screening Cc1c(F)cccc1NC(=O)CCCCCC1NC(=O)NC1C (stereo not given) returned Rev-erbA mod inactive, SKN-1 inh inactive, PG9 binder inactive, NR2E3 ag-1 inactive, MT1-MMP act inh inactive, NR2E3 ag-2 97.3, NR2E3 agonist cf 88.7 and PPARg-NCOR2 ag 92.2.
`CCOC(=O)c1ccc(N2CSC3=C(C#N)C(c4cccs4)CC(=O)N3C2)cc1` (stereo not given) gave Rev-erbA mod inactive, SKN-1 inh inactive, PG9 binder inactive, NR2E3 ag-1 inactive, MT1-MMP act inh inactive, NR2E3 ag-2 26.8, NR2E3 agonist cf inactive and PPARg-NCOR2 ag 37.6.
For C=CCN1C(=O)c2n[nH]c(COC)c2C1c1ccc(Br)cc1 (stereo not given) the results were Rev-erbA mod inactive and PG9 binder inactive.
`CCCCc1ccc(C2C(C#N)=C(N)SC(N)=C2C#N)s1` gave NR2E3 ag-2 41.7, NR2E3 agonist cf inactive and PPARg-NCOR2 ag inactive.
For CC[C@H](C)[C@H]1CNC(=O)C(=O)N1CC1CCN(CC(C)C)CC1 the results were Rev-erbA mod inactive and PG9 binder inactive.
For O=C(OC12CCCN(C1)/C(=C/c1cccnc1)C2)c1ccc(F)cc1 (stereo not given) the results were Rev-erbA mod inactive.
For Oc1ccc2[nH]cc(-c3cccs3)c2c1-c1ccccc1 the results were Rev-erbA mod inactive.
For COc1ccc(OCc2nc3c4cc(OC)c(OC)cc4nc(=S)n3[nH]2)cc1 the results were Rev-erbA mod inactive, SKN-1 inh inactive, PG9 binder inactive, NR2E3 ag-1 inactive, MT1-MMP act inh inactive, NR2E3 ag-2 21.1, NR2E3 agonist cf inactive and PPARg-NCOR2 ag inactive.
Screening Cc1cc(C(=O)O)ccc1-n1c(C)ccc1C returned NR2E3 ag-2 21.4, NR2E3 agonist cf 22.8 and PPARg-NCOR2 ag inactive.
`O=c1c2[nH]c3ccc(Cl)cc3c2ncn1CCN1CCCCC1` gave Rev-erbA mod inactive, SKN-1 inh inactive, PG9 binder inactive, NR2E3 ag-1 inactive, MT1-MMP act inh inactive and NR2E3 ag-2 inactive.
C=CCNC(=O)CSc1nc2sccc2c(=O)n1-c1ccccc1 was read as Rev-erbA mod inactive, SKN-1 inh inactive, PG9 binder inactive, NR2E3 ag-1 inactive, MT1-MMP act inh inactive, NR2E3 ag-2 23.1, NR2E3 agonist cf inactive and PPARg-NCOR2 ag inactive.
For O=c1cc(OCc2ccccc2)cc[nH]1 the results were Rev-erbA mod inactive, SKN-1 inh inactive, PG9 binder inactive, NR2E3 ag-1 inactive, MT1-MMP act inh inactive, NR2E3 ag-2 50.0, NR2E3 agonist cf 40.1 and PPARg-NCOR2 ag inactive.
Screening CCSc1nnc(NC(=O)CCc2ccccc2)s1 returned Rev-erbA mod inactive, SKN-1 inh inactive, PG9 binder inactive, NR2E3 ag-1 inactive, MT1-MMP act inh inactive, NR2E3 ag-2 40.1, NR2E3 agonist cf inactive and PPARg-NCOR2 ag inactive.
Cc1ccc(N2CSC3=C(C#N)C(c4cccs4)CC(=O)N3C2)cc1 (stereo not given) was read as Rev-erbA mod inactive, SKN-1 inh inactive, PG9 binder inactive, NR2E3 ag-1 inactive, MT1-MMP act inh inactive, NR2E3 ag-2 24.1, NR2E3 agonist cf inactive and PPARg-NCOR2 ag inactive.
`COC(=O)C1=C(C)N(C)C(=NCc2ccccc2)NC1CCc1ccccc1` (stereo not given) gave Rev-erbA mod inactive and PG9 binder inactive.
For CCCCNC(=O)C(NC(=O)c1ccc(C)cc1)C(=O)c1ccccc1 (stereo not given) the results were Rev-erbA mod inactive, SKN-1 inh inactive, PG9 binder inactive and MT1-MMP act inh inactive.
Screening O=C(Nc1nnc(Cc2ccccc2)s1)c1cccs1 returned Rev-erbA mod inactive, SKN-1 inh inactive, PG9 binder inactive, NR2E3 ag-1 inactive, MT1-MMP act inh inactive, NR2E3 ag-2 27.0, NR2E3 agonist cf inactive and PPARg-NCOR2 ag inactive.
CCC1(C)Cc2c(sc3nc(SC)[nH]c(=S)c23)CO1 (stereo not given) was read as NR2E3 ag-2 21.7, NR2E3 agonist cf inactive and PPARg-NCOR2 ag 48.1.
CC(C)[C@H]1/C(=C/C2CC2)N2C(=O)C[C@H](c3ccccc3)N=C2N1C was read as Rev-erbA mod inactive.
`CCOC(=O)N[C@H](C(=O)N1CCC[C@H]1C(=O)NC1CCCC1)c1ccccc1` gave Rev-erbA mod inactive and PG9 binder inactive.
